This is an account of results in ChEMBL document CHEMBL1142981, “Identification and synthesis of a novel selective partial PPARdelta agonist with full efficacy on lipid metabolism in vitro and in vivo” (J Med Chem, 2007).

Series [1] relates to Mus musculus. Kind of series: Decrease in HbA1c level in human ApoB100/CETP transgenic mouse at 10 mg/kg, po after 6 weeks relative to control. The series is classed as functional. More on the design: scale not given: the % may be the effect or the level left.
The target of series [2] is T1, Peroxisome proliferator-activated receptor gamma (Homo sapiens, UniProt P37231).
T1 sequence (P37231 whole entry): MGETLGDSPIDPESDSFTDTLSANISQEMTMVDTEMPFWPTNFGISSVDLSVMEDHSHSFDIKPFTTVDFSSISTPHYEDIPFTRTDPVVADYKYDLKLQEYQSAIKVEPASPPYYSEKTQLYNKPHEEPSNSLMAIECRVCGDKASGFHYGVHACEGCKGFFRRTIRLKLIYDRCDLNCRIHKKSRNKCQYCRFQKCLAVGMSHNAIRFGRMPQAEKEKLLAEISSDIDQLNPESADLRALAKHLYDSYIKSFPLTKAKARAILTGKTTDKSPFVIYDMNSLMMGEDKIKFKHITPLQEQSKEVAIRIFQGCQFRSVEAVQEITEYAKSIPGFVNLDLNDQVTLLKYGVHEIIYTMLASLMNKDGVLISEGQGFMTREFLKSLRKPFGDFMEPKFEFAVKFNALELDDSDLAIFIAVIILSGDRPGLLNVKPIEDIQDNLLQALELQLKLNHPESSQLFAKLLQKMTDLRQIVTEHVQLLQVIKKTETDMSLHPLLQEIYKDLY
The format is cell-based, HEK293.

Series [3] deals with Mus musculus. Kind of series: Decrease in total ketone bodies level in human ApoB100/CETP transgenic mouse at 10 mg/kg, po after 6 weeks relative to control. The format is functional. More on the design: scale not given: the % may be the effect or the level left.
Series [4] can be described thus: Plasma Cmax in Sprague-Dawley rat at 2.06 mg/kg, po. More on the design: dose 2.06 mg/kg, route oral. The series is classed as ADME, organism-based. The essentials: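 Male SD rats received a single p.o. or i.v. dose (n = 8 per route) in 5% ethanol, 10% HPCD and phosphate buffer, pH 7.5-8.0. At 5, 15, 30, 60, 90, 120, 240 and 360 min one rat was sacrificed per time point. EDTA plasma was assayed by high turbulence LC-MS/MS. Cmax and bioavailability were taken from oral dosing; volume of distribution is at steady state.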

Series [5] concerns Mus musculus. Nature of the series: Increase in HDL level in human ApoB100/CETP transgenic mouse at 10 mg/kg, po after 6 weeks relative to control. The series is classed as functional.
In series [6] the test system is Mus musculus. Nature of the series: Decrease in total ketone bodies level in human ApoB100/CETP transgenic mouse at 20 mg/kg, po after 6 weeks relative to control. The format is functional. More on the design: scale not given: the % may be the effect or the level left.

SMILES strings stand for the structures.

For the molecule `O=C(O)COc1ccc(SCC=C(c2ccc(Br)cc2)c2ccc(Br)cc2)cc1Cl`, the Activity in series [1] came out at 9%; in series [3], 10%; in series [5] it was 14%; in series [6], 29%. Further, the EC50 in series [2] is greater than 10 µM. Further, in series [4], the Cmax came out at 508 ng/mL.

By EC50 is commonly meant the midpoint of the concentration-response curve. As usually defined, the Cmax is the peak of the concentration-time curve.
